Experimental data: ChEMBL document CHEMBL1133575 (J Med Chem, 2000)

Assays:
[1] = biological target: T1, Sodium-dependent dopamine transporter (Rattus norvegicus, UniProt P23977); assay: Inhibition of [3H]DA Uptake at Dopamine transporter in rat cortex was measured by liquid scintillation spectrometry; assay type: tissue-based
[2] = biological target: Norepinephrine transporter (Rattus norvegicus, UniProt Q9WTR4); assay: Compound was tested for Inhibition of [3H]NE Uptake in rat parietal/occipital cortex
In short: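 [3H]NE uptake used rat parietal/occipital cortex synaptosomes in modified KRH buffer. Drug was preincubated for 30 min at 37 °C, then radiolabel was added for 5 min. Uptake was stopped with cold sodium-free buffer, filtered and counted by liquid scintillation. Specific uptake was defined with 1 uM desipramine.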

[3] = biological target: Sodium-dependent serotonin transporter (Rattus norvegicus, UniProt P31652); assay: Compound was tested for Inhibition of [3H]5-HT Uptake in rat mid brain.; assay type: tissue-based
In short: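 [3H]5-HT uptake used rat midbrain synaptosomes in modified KRH buffer. Drug was preincubated for 30 min at 37 °C, then tritiated substrate was added for 5 min. Uptake was stopped in cold sodium-free buffer, filtered and counted by scintillation. Specific uptake was defined with 10 uM fluoxetine.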

[4] = biological target: T1, Sodium-dependent dopamine transporter; assay: Binding Affinity to cocaine site of Dopamine transporter in caudate nuclei which was homogenized and incubated with [3H]mazindol.
In short: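 Rat striatal membranes, washed in KRH buffer (pH 7.4, with 0.01 mM nialamide) and frozen at −80 °C, thawed at 75–125 ug protein/mL. Incubated with [3H]mazindol plus competitor for 60 min at 4 °C. […] Separated by GF/C filtration and counted by scintillation. IC50 fitted with LIGAND.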

[5] = biological target: T1, Sodium-dependent dopamine transporter; assay: Inhibition of [3H]DA Uptake at dopamine transporter in rat cortex was measured by liquid scintillation spectrometry; assay type: tissue-based
[6] = biological target: Sodium-dependent dopamine transporter (Homo sapiens, UniProt Q01959); assay: Binding Affinity to cocaine site of dopamine transporter in caudate nuclei which was homogenized and incubated with [3H]mazindol.
Sodium-dependent dopamine transporter (Homo sapiens, UniProt Q01959), sequence (Q01959 whole entry): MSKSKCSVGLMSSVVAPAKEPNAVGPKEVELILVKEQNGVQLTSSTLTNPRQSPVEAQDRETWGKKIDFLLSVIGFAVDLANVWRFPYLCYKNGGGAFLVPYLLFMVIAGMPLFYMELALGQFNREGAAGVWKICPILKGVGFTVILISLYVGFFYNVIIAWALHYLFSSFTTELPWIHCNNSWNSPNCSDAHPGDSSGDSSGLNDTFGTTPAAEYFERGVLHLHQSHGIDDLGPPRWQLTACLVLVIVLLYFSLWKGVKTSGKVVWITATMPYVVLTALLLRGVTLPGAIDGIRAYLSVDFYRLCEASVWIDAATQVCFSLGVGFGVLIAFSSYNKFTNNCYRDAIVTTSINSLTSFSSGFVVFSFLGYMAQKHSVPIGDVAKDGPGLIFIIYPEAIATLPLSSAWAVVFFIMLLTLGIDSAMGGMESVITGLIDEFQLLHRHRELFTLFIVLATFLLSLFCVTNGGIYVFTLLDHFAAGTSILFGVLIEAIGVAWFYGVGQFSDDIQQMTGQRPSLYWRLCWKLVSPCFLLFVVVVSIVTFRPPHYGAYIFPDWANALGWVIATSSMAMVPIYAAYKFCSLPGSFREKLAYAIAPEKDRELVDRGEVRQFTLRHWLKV

T1 sequence (P23977 whole entry): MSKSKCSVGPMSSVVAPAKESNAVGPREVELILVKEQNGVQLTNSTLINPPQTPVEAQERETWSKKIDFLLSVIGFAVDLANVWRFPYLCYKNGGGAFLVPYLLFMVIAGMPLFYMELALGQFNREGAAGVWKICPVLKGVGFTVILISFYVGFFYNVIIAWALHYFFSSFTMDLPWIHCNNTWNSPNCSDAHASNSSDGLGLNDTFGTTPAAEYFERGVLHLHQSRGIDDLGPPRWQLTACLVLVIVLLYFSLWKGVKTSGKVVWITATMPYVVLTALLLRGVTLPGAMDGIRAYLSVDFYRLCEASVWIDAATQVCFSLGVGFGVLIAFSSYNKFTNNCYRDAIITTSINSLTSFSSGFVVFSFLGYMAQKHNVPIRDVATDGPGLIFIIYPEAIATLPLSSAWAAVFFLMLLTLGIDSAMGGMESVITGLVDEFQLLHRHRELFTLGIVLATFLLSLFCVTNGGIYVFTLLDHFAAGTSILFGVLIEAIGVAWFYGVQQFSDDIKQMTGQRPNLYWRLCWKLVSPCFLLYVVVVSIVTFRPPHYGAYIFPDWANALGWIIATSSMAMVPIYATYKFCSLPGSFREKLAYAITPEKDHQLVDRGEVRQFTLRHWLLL
Sodium-dependent serotonin transporter, sequence (P31652 whole entry): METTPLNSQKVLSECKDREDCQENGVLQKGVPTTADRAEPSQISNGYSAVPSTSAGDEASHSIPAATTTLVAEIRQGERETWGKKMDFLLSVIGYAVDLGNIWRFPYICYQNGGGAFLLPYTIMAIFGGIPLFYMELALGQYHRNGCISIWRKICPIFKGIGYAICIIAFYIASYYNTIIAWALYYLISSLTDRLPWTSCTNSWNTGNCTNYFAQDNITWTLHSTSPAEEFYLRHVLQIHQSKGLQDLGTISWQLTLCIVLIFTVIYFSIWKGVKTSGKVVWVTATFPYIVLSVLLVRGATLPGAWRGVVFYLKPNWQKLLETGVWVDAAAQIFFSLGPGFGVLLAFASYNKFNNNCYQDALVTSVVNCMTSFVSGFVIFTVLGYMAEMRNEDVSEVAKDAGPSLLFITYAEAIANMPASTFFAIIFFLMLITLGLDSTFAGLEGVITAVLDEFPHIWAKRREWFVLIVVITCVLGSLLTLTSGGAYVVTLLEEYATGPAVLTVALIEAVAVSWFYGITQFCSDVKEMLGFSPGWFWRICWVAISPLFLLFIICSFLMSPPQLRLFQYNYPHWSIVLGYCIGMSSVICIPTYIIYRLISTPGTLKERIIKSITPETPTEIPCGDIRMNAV
Norepinephrine transporter, sequence (Q9WTR4 whole entry): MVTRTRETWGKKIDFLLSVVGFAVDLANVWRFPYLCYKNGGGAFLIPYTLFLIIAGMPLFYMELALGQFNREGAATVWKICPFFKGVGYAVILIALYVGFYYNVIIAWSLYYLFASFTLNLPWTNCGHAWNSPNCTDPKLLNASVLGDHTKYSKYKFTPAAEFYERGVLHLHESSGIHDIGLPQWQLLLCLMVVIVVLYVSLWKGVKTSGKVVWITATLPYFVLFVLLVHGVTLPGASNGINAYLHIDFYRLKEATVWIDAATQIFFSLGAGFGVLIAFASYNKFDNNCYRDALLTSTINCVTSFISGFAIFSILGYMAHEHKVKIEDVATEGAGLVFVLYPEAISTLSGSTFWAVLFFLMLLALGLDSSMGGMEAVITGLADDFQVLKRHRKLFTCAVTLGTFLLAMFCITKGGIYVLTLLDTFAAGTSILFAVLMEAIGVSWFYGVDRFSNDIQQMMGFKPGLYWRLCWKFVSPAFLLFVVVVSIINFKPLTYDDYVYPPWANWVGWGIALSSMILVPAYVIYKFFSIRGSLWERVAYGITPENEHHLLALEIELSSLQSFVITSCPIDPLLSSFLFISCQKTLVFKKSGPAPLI

Row | SMILES | Ki [1] [µM] | Ki [2] [µM] | Ki [3] [µM] | Ki [4] [µM] | Ki [5] [µM] | Ki [6] [µM]
1 | Cc1ccc(C(=O)C2CN(C)CCC2(O)c2ccc(C)cc2)cc1 (stereo not given) | 0.36 | 3.86 | 1.63 | 0.492 | – | –
2 | CN1CCC(O)(c2ccc(Cl)cc2Cl)C(C(=O)c2ccc(Cl)cc2Cl)C1 (stereo not given) | – | – | – | – | 5.85 | –
3 | Cc1ccc(C2OC(=O)OC3(c4ccc(C)cc4)CCN(C)CC23)cc1 (stereo not given) | – | – | – | – | 9.48 | –
4 | CN1CCC(O)(c2ccccc2)C(C(=O)c2ccccc2)C1 (stereo not given) | 2.59 | – | – | 4.42 | – | –
5 | CN1CCC(O)(c2ccc(F)cc2)C(C(=O)c2ccc(F)cc2)C1 (stereo not given) [FLAZALONE] | – | – | – | – | 4.2 | 5.7
6 | Cc1ccc([C@H](O)C2CN(C)CCC2(O)c2ccc(C)cc2)cc1 (stereo not given in full) | – | – | – | – | 15.8 | 10.7
7 | CN1CCC(O)(c2ccc(Cl)c(Cl)c2)C(C(=O)c2ccc(Cl)c(Cl)c2)C1 (stereo not given) | – | 0.177 | 2.38 | – | 0.051 | 0.0109
8 | CN1CCC(O)(c2ccc(Cl)cc2Cl)C([C@@H](O)c2ccc(Cl)cc2Cl)C1 (stereo not given in full) | – | – | – | – | 7.52 | 4.35
9 | CN1CCC(O)(c2ccc(Cl)c(Cl)c2)C([C@@H](O)c2ccc(Cl)c(Cl)c2)C1 (stereo not given in full) | – | – | – | – | 4.22 | 4.14
